The results in this text go back to ChEMBL document CHEMBL2062455, “Daphmacromines A-J, alkaloids from Daphniphyllum macropodum” (J Nat Prod, 2012).

Where only a bound is given, the exact number is not on record here.

In one data set the test system is SW480. Kind of data set: Cytotoxicity against human SW480 cells after 48 hrs by MTT assay. The format is functional, cell-based. The following applies: SW480, 48 h. The procedure, abridged: (§1)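 Cells kept in DMEM or RPMI-1640 with 10% FBS at 37 °C, 5% CO2. Initial density 5 × 10^3 to 1 × 10^4 cells/mL. Adherent cells attached 12 h before dosing; suspension cells seeded just before dosing. Compounds at 40 μM, triplicate, 48 h, cisplatin and paclitaxel as positive controls. MTT then 4 h at 37 °C, SDS lysis, OD 595 nm. IC50 by Reed–Muench method.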
(Tetrazolium dyes change colour on reduction, which living cells bring about.)

The test system of a further data set is HL-60. As to the kind of experiment: Cytotoxicity against human HL60 cells after 48 hrs by MTT assay. Conditions: HL-60, 48 h. It is filed as functional, cell-based. The procedure, abridged: as §1
A further data set has as its system A549. Kind of data set: Cytotoxicity against human A549 cells after 48 hrs by MTT assay. The format is functional, cell-based. Conditions: A549, 48 h. An outline of the steps: as §1
A further data set concerns MCF7. Kind of data set: Cytotoxicity against human MCF7 cells after 48 hrs by MTT assay. The format is functional, cell-based. The following applies: MCF7, 48 h. An outline of the steps: as §1
A short description of data set [1]: Toxicity in brine shrimp assessed as mortality at […] after 24 hrs by microscopic analysis. It is filed as organism-based. Conditions: artemia salina, in vivo; read-out: Activity. The procedure, abridged:
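Artemia salina eggs hatched in artificial seawater for 48 h at 28 °C to give nauplii. Compounds dissolved in DMSO, then diluted in artificial seawater to 100, 50 and 10 mg/L and tested in triplicate, with DMSO control wells. 15−25 nauplii per well, covered plate, 28 °C, 24 h. Nonmotile nauplii were scored as dead under the microscope.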

In the next data set the test system is SMMC-7721. As to the kind of experiment: Cytotoxicity against human SMMC7721 cells after 48 hrs by MTT assay. The format is functional, cell-based. The following applies: SMMC-7721, 48 h. An outline of the steps:
as §1

Consider `COC(=O)[C@@H]1C[C@@]23C(=O)N4C[C@@H](CCC5=C2[C@@H]1CC5)[C@]3(CO)/C=C\C(=O)[C@H](C)C4`, for which the half-inhibitory concentration (IC50) with SW480, with HL-60, in the data set with A549, in the data set with MCF7 and with SMMC-7721 was more than 40 µM each time. Also, in data set [1], the mortality at 24 h turned out to be 38.3%.
For `COC(=O)[C@@H]1C[C@@]23C4=C(CC[C@@H]5CN6C[C@@H](C)[C@@H](C=C[C@@]52C=O)[C@]63O)CC[C@@H]41` [DAPHHIMALENINE B], the IC50 with SW480, in the data set on HL-60, in the data set with A549, in the data set with MCF7 and in the data set on SMMC-7721 was more than 40 µM in each case. Besides, the mortality at 24 h in data set [1] came out at 64.9%.
On to `CCOC(=O)[C@@H]1C[C@@]23CN(C)C[C@@H](CCC4=C2[C@@H]1CC4=O)C31CC[C@](CC)(OC)OC1` (stereo partly specified) [DAPHMACROMINE A], for which the IC50 in the data set on SW480, in the data set on HL-60, with A549, in the data set with MCF7 and with SMMC-7721 was more than 40 µM in each case. Besides, the mortality at 24 h in data set [1] was determined as 41%.
`CCOC(=O)[C@@H]1C[C@@]23CN(C)C[C@@H](CCC4=C2[C@H]1CC4=O)C31CC[C@](CC)(OC)OC1` (stereo partly specified) [DAPHMACROMINE B]: the concentration for half-maximal inhibition (IC50) in the data set on SW480, with HL-60, in the data set with A549, in the data set with MCF7 and in the data set on SMMC-7721 was more than 40 µM each time. Besides, the mortality at 24 h in data set [1] turned out to be 49.9%.
Take `CCO[C@@]1(CC)CCC2(CO1)[C@@H]1CCC3=C4[C@H](CC3=O)[C@H](C(=O)OC)C[C@@]42CN(C)C1` (stereo partly specified) [DAPHMACROMINE C]: the 50% inhibitory concentration (IC50) in the data set with SW480, in the data set with HL-60, in the data set with A549, in the data set with MCF7 and in the data set on SMMC-7721 was more than 40 µM in each case. In data set [1], the mortality at 24 h turned out to be 50.9%.
For the compound `CCO[C@@]1(CC)CCC2(CO1)[C@@H]1CCC3=C4[C@@H](CC3=O)[C@H](C(=O)OC)C[C@@]42CN(C)C1` (stereo partly specified) [DAPHMACROMINE D], the IC50 in the data set on SW480, with HL-60, in the data set on A549, in the data set with MCF7 and in the data set with SMMC-7721 was more than 40 µM throughout. In data set [1], the mortality at 24 h was determined as 53.8%.
Take `CC[C@]1(OC)CCC2(CO1)[C@@H]1CCC3=C4[C@H](CC3=O)[C@H](C(=O)OC)C[C@@]42CN(C)C1` (stereo partly specified) [DAPHMACROMINE E]: the IC50 in the data set with SW480, in the data set with HL-60, in the data set with A549, in the data set on MCF7 and in the data set with SMMC-7721 was more than 40 µM in each case. In addition, the mortality at 24 h in data set [1] was found to be 70.9%.
Turning to `CC[C@@]1(OC)CCC2(CO1)[C@@H]1CCC3=C4[C@H](CC3=O)[C@H](C(=O)OC)C[C@@]42CN(C)C1` (stereo partly specified) [DAPHMACROMINE F], the IC50 in the data set with SW480, in the data set on HL-60, in the data set with A549, with MCF7 and in the data set with SMMC-7721 was more than 40 µM each time. Moreover, in data set [1], the mortality at 24 h was 45%.
For `CC[C@]1(OC)CCC2(CO1)[C@@H]1CCC3=C4[C@@H](CC3=O)[C@H](C(=O)OC)C[C@@]42CN(C)C1` (stereo partly specified) [DAPHMACROMINE G], the IC50 with SW480, in the data set with HL-60, with A549, in the data set with MCF7 and in the data set with SMMC-7721 was more than 40 µM each time. Further, the mortality at 24 h in data set [1] was determined as 67.7%.
With `COC(=O)[C@@H]1C[C@@]23CN(C)C[C@@H](CCC4=C2[C@H]1CC4=O)C31CC[C@@](O)(C(C)C)OC1` (stereo partly specified) [DAPHMACROMINE H], the IC50 in the data set with SW480, in the data set with HL-60, in the data set on A549, in the data set on MCF7 and in the data set on SMMC-7721 was more than 40 µM each time.
As to `CCC1=CCC2(CO1)[C@@H]1CCC3=C4[C@H](CC3=O)[C@H](C(=O)OC)C[C@@]42CN(C)C1` (stereo partly specified) [DAPHMACROMINE I], the half-maximal inhibitory concentration (IC50) in the data set with SW480, in the data set on HL-60, with A549, in the data set on MCF7 and in the data set with SMMC-7721 was more than 40 µM each time. Further, the mortality at 24 h in data set [1] turned out to be 64.6%.
In the case of `COC(=O)[C@@H]1C[C@@]23CN(C)C[C@@H](CCC4=C2[C@@H]1CC4=O)C31CC=C(C(C)C)OC1` (stereo partly specified) [DAPHMACROMINE J], the 50% inhibitory concentration (IC50) with SW480, with HL-60, in the data set with A549, in the data set on MCF7 and with SMMC-7721 was more than 40 µM in each case. For the same compound, the mortality at 24 h in data set [1] was 55.2%.
Consider `COC(=O)[C@@H]1C[C@@]23C4=C(CC[C@@H]5CN6C[C@@H](C)[C@@H](C[C@@H](O)[C@@]52CO)[C@]63O)CC[C@@H]41` [DAPHNEZOMINE K], for which the concentration for half-maximal inhibition (IC50) in the data set with SW480, in the data set with HL-60, with A549, with MCF7 and in the data set on SMMC-7721 was more than 40 µM throughout. In addition, the mortality at 24 h in data set [1] was 0%.
`COC(=O)[C@@H]1C[C@]23C4=NC[C@@H](C)[C@]45C[C@@H](OC(C)=O)[C@@]2(COC(C)=O)[C@H](CCC2=C3[C@@H]1CC2)[C@H]5O` [DAPHTENIDINE C]: the IC50 in the data set on SW480, with HL-60, in the data set with A549, with MCF7 and in the data set with SMMC-7721 was more than 40 µM each time. For the same compound, the mortality at 24 h in data set [1] worked out at 31.8%.
As to `COC(=O)[C@@H]1C[C@@]23C4=C(CC[C@@H]5CN6C[C@@H](C)[C@@H](C[C@@H](OC(C)=O)[C@@]52COC(C)=O)C63)CC[C@@H]41` [DEOXYYUZURIMINE], the half-inhibitory concentration (IC50) with SW480, with HL-60, in the data set on A549, with MCF7 and in the data set on SMMC-7721 was more than 40 µM in each case. Further, the mortality at 24 h in data set [1] was 81.8%.
As for `COC(=O)[C@@H]1C[C@@]23C4=C(CC[C@@H]5CN6C[C@H](C)[C@@](O)(C=C[C@@]52C=O)[C@]63O)CC[C@@H]41` [YUZURIMINE C], the IC50 in the data set on SW480, with HL-60, in the data set on A549, in the data set with MCF7 and in the data set on SMMC-7721 was more than 40 µM each time. For the same compound, the mortality at 24 h in data set [1] came to 80.6%.
In the case of `COC(=O)[C@@H]1C[C@@]23C4=C(CC[C@@H]5CN6C[C@@H](C)[C@@H](C[C@@H](OC(C)=O)[C@@]52COC(C)=O)[C@]63O)CC[C@@H]41` [YUZURIMINE], the IC50 in the data set with SW480, with HL-60, in the data set with A549, in the data set with MCF7 and in the data set on SMMC-7721 was more than 40 µM throughout. In addition, in data set [1], the mortality at 24 h is 70.8%.

The term IC50 denotes the concentration needed to halve the response being measured. Read a high IC50 as weaker potency.
